Screening data (PubChem)
An excerpt weighted towards active compounds, which were near 4.8% of everything screened.
UPR CHOP act = activators of apoptotic arm of unfolded protein response (CHOP). CHO-CHOP luciferase reporter, UPR activation, luminescence; percent of tunicamycin response over DMSO baseline. activation, % at 10 µM. 0.34% of 330,000 active. AID 449763;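 active = at 10 µM dose, activation of 40% or more, normalized to positive control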;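 also: 100% = tunicamycin at 10 µg/mL and 0% = DMSO alone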
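System: CHO-CHOP luciferase reporter cell line; amount: 500 cells/well; buffer or medium: F12 medium containing 10% fetal bovine serum; incubation: 6 h compound exposure at 37 °C after overnight seeding; measured by: luciferase luminescence after 10 min with Steady-Glo reagent; evaluation: % reporter activation, DMSO baseline versus tunicamycin full activation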
Mdm2 MdmX PPI = inhibitors of human Mdm2/MdmX interaction; O15151+Q00987; SaOS-2 split-luciferase Mdm2/MdmX complementation, luminescence; inhibition, % at 8 µM; 3% of 330,000 active;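 active = inhibition of at least 50% at 8 µM in the primary screen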
Beta cell apopt = beta cell apoptosis inhibition; INS-1E cytokine-induced death, ATP luminescence, 48 h; percent of positive-control rescue, neutral wells zero; protection from apoptosis, % (concentration not given with the values); 0.8% of 300,000 active;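 active = Every replicate reaches about 75%, or at least half do and their mean reaches it too, limit read from the data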;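 also: 0% = cytokine-treated negative control wells and 100% = positive control rescue; higher means more ATP so stronger rescue from cytokine killing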
SKKanGAS inh = inhibitors of SKKanGAS S. pyogenes growth in kanamycin (SK-promoter or general growth effect); inhibition, % at 7.5 µM; BacTiter-Glo, 6 h; 1.3% of 300,000 active;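 active = mean replicate score, as percent of positive control median, at least 50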;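 also: strain carries kanamycin resistance gene driven by streptokinase promoter and grows in 40 µg/ml kanamycin; loss of luminescence reflects streptokinase promoter inhibition or plain growth inhibition; 0% = median of DMSO wells and 100% = positive control at its reference dose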
CSC inhib = blocks cancer stem cells; cancer stem cell-like cells viability, luminescence; inhibition, % at 7.5 µM; 1.1% of 300,000 active; in the data active = inhibition above about 75%; tested in HMLE shEcad cells
UPR XBP1 act = activators of adaptive arm of unfolded protein response (XBP1) | CHO-XBP1 luciferase reporter, IRE1-XBP1 UPR activation, luminescence; percent of tunicamycin response, DMSO as zero | activation, % at 20 µM | AID 463104 | 0.33% of 330,000 active;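 active = versus positive control, 20 µM dose yields 30% or more activation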;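 also: 100% = tunicamycin at 10 µg/mL and 0% = DMSO only wells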
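Material: CHO-XBP1 cells stably carrying IRE1-XBP1-driven luciferase reporter / Amount: 1000 cells per well / Compound: 20 µM, 1% DMSO / Times: 6 h treatment, 37 °C / Detection: luciferase luminescence / Measure: % activation of reporter signal versus tunicamycin and DMSO controls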
Mdm2 MdmX conf = confirmation of human Mdm2/MdmX interaction inhibitors; shares compounds with Mdm2 MdmX PPI; Mdm2-MdmX binding, luminescent assay; inhibition, % at 8 µM; 55% of 10,000 active; AID 489028; in the data active = inhibition above about 40%
FLuc counter = inhibits full-length luciferase, flagging false Mdm2/MdmX hits | SaOS-2 full-length luciferase counterscreen, luminescence | shares compounds with Mdm2 MdmX PPI | 77% of 6,200 active | inhibition, % at 8 µM;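 active = mean inhibition at 8 µM reaching about 37%, which flags the compound as non-specific, limit read from the data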;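 also: p53-null SaOS-2 cells with luciferase driven by a doxycycline-inducible promoter; compound on cells about two nights before reading with doxycycline added after day one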
Numbers without * were called inactive; ? = inconclusive; nt = no result given.

SMILES	UPR CHOP act	Mdm2 MdmX PPI	Beta cell apopt	SKKanGAS inh	CSC inhib	UPR XBP1 act	Mdm2 MdmX conf	FLuc counter
CN(C(=O)CC1C(=O)NCCN1Cc1ccc(F)c(F)c1)C1CCCCC1 (stereo unspecified)	-1	22	-8	4	16	-3	nt	nt
Cc1ccc(/C=N/N2CCN(c3ccccn3)CC2)o1	6	16	0	-3	-10	6	nt	nt
COc1ccc(Cl)cc1NC(=O)CN(C)CC(=O)Nc1cc(OC)c(OC)c(OC)c1	-1	41	28	-2	52	-1	nt	nt
Cc1cc(N2CCOCC2)n2ncc(-c3ccc(Cl)cc3)c2n1	2	62*	-2	-3	21	-2	74*	195*
COc1ccc(NC(=O)CCC(=O)c2cc(C)sc2C)cc1	0	19	nt	nt	nt	0	nt	nt
CCCCN1C(=O)c2ccc(C(=O)OCC(=O)N3CCN(c4ccccc4)CC3)cc2C1=O	1	18	-2	nt	nt	-2	nt	nt
CCN1CCN(S(=O)(=O)c2ccc(Cl)c(C(=O)NC3CCCCC3)c2)CC1	0	15	-16	-2	-21	-1	nt	nt
COc1cc(C#Cc2c(-c3cncn3C)n(C)c3ccc(-c4ccc5cc[nH]c5c4)cc23)cc(OC)c1	10	46	8	nt	11	4	nt	nt
COc1ccc2c(Cn3cnc4cc([N+](=O)[O-])ccc4c3=O)cc(=O)oc2c1	0	60*	2	7	65	0	73*	20
COC(=O)c1sc(NC(=O)c2cc(-c3ccccc3)nc3ccccc23)c(C#N)c1C	8	95*	61	26	0	0	92*	35
CCOc1ncccc1C(=O)Nc1cc2c(cc1Br)OCCO2	2	0	2	nt	36	2	nt	nt
COc1cc2[nH]c(C(=O)Nc3ccc(F)cc3)cc2c(OC)c1OC	2	39	17	-3	1	0	nt	nt
CCC(C)Sc1ccc(-c2nc3cc(C)ccn3c2NC2CCCCC2)cc1 (stereo unspecified)	14	85*	nt	nt	nt	5	-42	nt
Cc1[nH]n(-c2ccccc2)c(=O)c1N=Nc1cccc(Cl)c1	3	-63	1	-1	14	4	nt	nt
Cc1ccc(Nc2nc(N)nc(CSc3nnc(-c4ccncc4)o3)n2)cc1	5	67*	-9	2	-13	3	20	nt
CCOc1cc(CNc2ccc(Br)cc2)cc(Br)c1OCC(=O)NC(C)(C)C	0	56*	19	19	?	-2	24	nt
N#Cc1c(-c2ccccc2)c(-c2ccccc2)nn(CC(=O)NNC(=O)Nc2ccc(Cl)c(Cl)c2)c1=O	2	63*	7	62*	105*	12	47*	36
O=C(COc1ccc(Br)cc1)NCCCNC(=O)c1cccnc1	4	27	41	-4	-18	-1	nt	nt
COc1ccc(S(=O)(=O)Nc2ccccc2OC)cc1NC(=O)c1cc2ccccc2oc1=O	5	73*	2	25	5	4	-52	nt
COc1ccc(OC)c(NC(=O)COC(=O)c2c3c(nc4ccccc24)CCCC3)c1	3	85*	18	12	54	-2	63*	57*
O=S(=O)(c1cccs1)N1CCN(c2ccnc3cc(Cl)ccc23)CC1	-1	57*	nt	2	nt	-2	23	nt
CCOc1ccccc1C1CC(=O)Nc2cc(C)c(C)cc21 (stereo unspecified)	0	57*	8	-3	32	-6	59*	54*
CCOCc1c(C(=O)NC2=Nc3ccccc3NC(CC)=C2C(=O)OCC)oc2ccccc12	-1	69*	10	8	43	-2	73*	65*
CC(C)(C)C1C/C(=C/c2ccccn2)C(=O)/C(=C/c2ccccn2)C1 (stereo unspecified)	-9	100*	109*	5	67	-7	100*	51*
CCOc1cc(/C=N/NC(=O)CCn2nc(C)cc2C)ccc1O	0	5	2	3	nt	-1	nt	nt
